According to ChEMBL document CHEMBL2093137, “WHO-TDR NTD Screening”:
≈ marks a conversion by molar mass, not a printed value.

Columns and labels:
Schistosoma mansoni [1] = assay: (§1) WHO-TDR: Schistosomiasis; format: functional; design: concentration or dose not given beside the values
In short: (§2)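 A diverse library of 10,000 compounds from Life Chemicals, filtered for drug-likeness and reactive groups, was screened against whole larval and/or adult Schistosoma mansoni worms of the Puerto Rican strain. Previously published standard procedures were followed, with a reference drug as positive control. Activity is given as percent inhibition and as IC50.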

[2] = system: Trypanosoma brucei brucei; assay: WHO-TDR: Human African Trypanosomiasis (HAT); format: functional, organism-based; settings: Squib-427
In short: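 In this whole-organism screen, the target was the bloodstream form of Trypanosoma brucei, strain Squib 427. A diverse set of 10,000 compounds from Life Chemicals, previously filtered for drug-likeness and reactive groups, was assayed by standard published procedures using reference drugs as positive controls. Each value is an IC50 for antiparasitic potency.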

[3] = WHO-TDR: Cytotoxicity; format: toxicity, cell-based; settings: human, MRC5 cells
Onchocerca lienalis = assay: (§3) WHO-TDR: Onchocerciasis; format: functional; design: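 at 12.5 µM on microfilariae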
In short: (§4)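 A diverse library of 10,000 compounds from Life Chemicals, filtered for drug-likeness and reactive groups, was screened against whole microfilariae of Onchocerca ochengi or Onchocerca lienalis. These animal pathogens served as stand-ins for the human parasite. Activity is given as percent inhibition and as IC50.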

Trypanosoma cruzi = assay: WHO-TDR: Chagas disease; format: functional, organism-based, Homo sapiens; settings: MRC5
In short: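 Following previously published standard procedures, with a reference drug as positive control, a whole-organism assay was run on Trypanosoma cruzi Tulahuen CL2 beta-galactosidase strain amastigotes inside MRC-5SV2 human lung fibroblast host cells. The 10,000 compounds tested formed a diverse Life Chemicals library filtered for drug-likeness and reactive groups. Results are expressed as IC50 for antiparasitic potency.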

Schistosoma mansoni [4] = assay: as §1; format: functional, organism-based; in short: as §2
Leishmania infantum = assay: WHO-TDR: Leishmaniasis; format: functional, organism-based, Mus musculus; settings: Macrophage
In short: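 Intracellular amastigotes of Leishmania infantum MHOM/MA(BE)/67, hosted in murine peritoneal macrophages, were exposed to compounds from a 10,000-member diverse library supplied by Life Chemicals. The library had been filtered for drug-likeness and reactive groups. The reported IC50 expresses antiparasitic potency.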

Plasmodium falciparum K1 = assay: WHO-TDR: Malaria; format: functional, organism-based, Homo sapiens; settings: Erythrocyte
In short: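 Previously published standard procedures, including a reference drug as positive control, were used to screen whole Plasmodium falciparum K1 parasites inside human red blood cells. IC50 is the measure of antiplasmodial potency. The compounds were a 10,000-member diverse Life Chemicals library.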

Onchocerca ochengi = assay: as §3; format: functional; design: concentration or dose not given beside the values; in short: as §4;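 note: at 12.5 µM on microfilariae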
Brugia malayi = assay: WHO-TDR: Lymphatic Filariasis; format: functional; design: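 tested at 10 µM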
In short: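 A diverse library of 10,000 compounds from Life Chemicals was screened against Brugia malayi microfilariae in a whole-organism assay. The library had been filtered for drug-likeness and reactive groups. Activity is given as percent inhibition and as IC50.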

IC50 [2] [µg/mL] | IC50 (Schistosoma mansoni [4]) | IC50 (Leishmania infantum) [µg/mL] | IC50 (Plasmodium falciparum K1) [µg/mL] | SMILES | % Inhibition (Schistosoma mansoni [1]) [%] | IC50 [3] [µg/mL] | % Inhibition (Onchocerca lienalis) [%] | IC50 (Trypanosoma cruzi) [µg/mL] | % Inhibition (Onchocerca ochengi) [%] | % Inhibition (Brugia malayi) [%]
4.38 (≈ 8.92 µM) | 7.4 µM | 4.66 (≈ 9.49 µM) | > 8.86 | CN(CC1CCCO1)S(=O)(=O)c1ccc(C(=O)Nc2cccc(-c3nc4ccccc4o3)c2)cc1 (configuration not stated) | 100 | > 8.86 | 13.3 | > 8.86 | – | –
> 9.7 | 8.2 µM | > 9.7 | > 9.7 | COC(=O)c1sc(-c2ccccc2)cc1NC(=O)CCS(=O)(=O)c1ccccc1 | 100 | > 9.7 | 13.3 | > 9.7 | – | –
> 11 | 9.9 µM | > 11 | 7.35 (≈ 14.8 µM) | CCN(c1ccccc1)S(=O)(=O)c1ccc(C(=O)Nc2sc3c(c2C(=O)NC)CCCC3)cc1 | 100 | > 11 | 13.3 | 5.24 (≈ 10.5 µM) | – | –
> 12.1 | 6.5 µM | > 12.1 | > 12.1 | CCc1ccc(NC(=O)c2oc3ccccc3c2NC(=O)Cc2cccs2)cc1 | 100 | > 12.1 | 0 | > 12.1 | – | –
3.24 (≈ 9.49 µM) | 5.2 µM | > 10.2 | 0.966 (≈ 2.83 µM) | O=C(CSc1nncc(=O)[nH]1)Nc1ccc(Br)cc1 | 100 | 1.76 (≈ 5.15 µM) | 0 | 2.82 (≈ 8.26 µM) | – | –
2.91 (≈ 9.37 µM) | 4.5 µM | > 9.32 | 3.64 (≈ 11.7 µM) | Cc1ccc(NC(=O)CSc2nncc(=O)[nH]2)cc1Cl | 100 | 2.55 (≈ 8.2 µM) | 0 | 2.99 (≈ 9.61 µM) | – | –
> 12.6 | 2.7 µM | 4.07 (≈ 9.71 µM) | 10.4 (≈ 24.8 µM) | Cc1nc(-c2ccccc2)sc1C(=O)Nc1cccc(-c2cn3c(n2)SCC3)c1 | 100 | 8.81 (≈ 21.1 µM) | 0 | 10.5 (≈ 25 µM) | – | –
> 10.8 | 2.48 µg/mL | > 10.8 | > 10.8 | O=C(Cc1csc(NC(=O)C2CCC(=O)N2)n1)NCc1ccccn1 (configuration not stated) | 100 | > 10.8 | – | > 10.8 | 0 | 20
0.472 (≈ 1.24 µM) | 4.7 µM | 3.7 (≈ 9.71 µM) | 0.378 (≈ 0.99 µM) | CCN(CC)c1cc(C)nc(Nc2ccc(NC(=O)c3cccs3)cc2)n1 | 100 | 2.96 (≈ 7.76 µM) | -1 | 0.295 (≈ 0.773 µM) | – | –
1.59 (≈ 4.37 µM) | 2.36 µg/mL | > 10.9 | 0.396 (≈ 1.09 µM) | O=C(c1ccccc1F)N1CCN(c2ccc(-c3ccccn3)nn2)CC1 | 100 | 2.77 (≈ 7.63 µM) | – | 0.375 (≈ 1.03 µM) | 100 | 33.33
2.53 (≈ 8.27 µM) | 5.8 µM | > 9.19 | 0.566 (≈ 1.85 µM) | CCOc1ccc(NC(=O)CSc2nncc(O)n2)cc1 | 100 | 3.01 (≈ 9.83 µM) | 0 | 3.3 (≈ 10.8 µM) | – | –

The remaining lines, values behind:

SMILES | IC50 [2] [µg/mL] | IC50 (Schistosoma mansoni [4]) | IC50 (Leishmania infantum) [µg/mL] | IC50 (Plasmodium falciparum K1) [µg/mL] | % Inhibition (Schistosoma mansoni [1]) [%] | IC50 [3] [µg/mL] | % Inhibition (Onchocerca lienalis) [%] | IC50 (Trypanosoma cruzi) [µg/mL] | % Inhibition (Onchocerca ochengi) [%] | % Inhibition (Brugia malayi) [%]
CN(C)CCCN(C(=O)c1cc(-c2cccs2)nc2ccccc12)c1nc2c(F)cccc2s1 | 0.383 (≈ 0.781 µM) | 4.3 µM | 5.12 (≈ 10.4 µM) | 1.2 (≈ 2.44 µM) | 100 | 4.21 (≈ 8.58 µM) | 0 | 4.32 (≈ 8.81 µM) | – | –
O=C(Nc1cc2ccccc2cc1NC(=O)c1ccc2c(c1)OCCO2)c1ccc2c(c1)OCCO2 | > 14.5 | 8.8 µM | > 14.5 | > 14.5 | 100 | > 14.5 | 13.3 | > 14.5 | – | –
CCOC(=O)c1c(NC(=O)C(C)Sc2nnc(NC(C)=O)s2)sc2c1CCCC2 (configuration not stated) | > 13.6 | 9.8 µM | > 13.6 | > 13.6 | 100 | > 13.6 | 0 | > 13.6 | – | –
C=CCN(CC=C)S(=O)(=O)c1ccc(C(=O)Nc2nc3ccc(C(C)C)cc3s2)cc1 | > 11 | 5.7 µM | > 11 | > 11 | 100 | > 11 | 0 | 4.48 (≈ 9.84 µM) | – | –
Cc1ccc(NC(=O)c2oc3ccccc3c2NC(=O)CC(c2ccccc2)c2ccccc2)cc1C | > 14.7 | 6.7 µM | 4.75 (≈ 9.71 µM) | > 14.7 | 100 | > 14.7 | 0 | > 14.7 | – | –
CCSc1nnc(NC(=O)CSc2nncc(=O)[nH]2)s1 | 3.13 (≈ 9.49 µM) | 5.2 µM | 3.21 (≈ 9.71 µM) | > 9.91 | 100 | 1.95 (≈ 5.92 µM) | 0 | 3.09 (≈ 9.35 µM) | – | –
O=C(CSc1nncc(=O)[nH]1)Nc1cc(C(F)(F)F)ccc1Cl | > 10.9 | 6.3 µM | > 10.9 | > 10.9 | 100 | > 10.9 | 0 | > 10.9 | – | –
C#CCn1/c(=N\C(=O)c2cc(C)no2)sc2cc(S(N)(=O)=O)ccc21 | > 11.3 | 3.16 µg/mL | > 11.3 | > 11.3 | 100 | > 11.3 | – | > 11.3 | 0 | 0
CN(C)CCCN(C(=O)/C=C/c1ccccc1Cl)c1nc2cc3c(cc2s1)OCO3 | 0.428 (≈ 0.964 µM) | 4.3 µM | 0.467 (≈ 1.05 µM) | 1.44 (≈ 3.25 µM) | 100 | 0.462 (≈ 1.04 µM) | 0 | 0.408 (≈ 0.919 µM) | – | –
COc1cc(OC)cc(C(=O)N(CCCN(C)C)c2nc3c(C)c(C)ccc3s2)c1 | 0.456 (≈ 1.07 µM) | 5.7 µM | 4.51 (≈ 10.5 µM) | 1.13 (≈ 2.64 µM) | 100 | 2.84 (≈ 6.64 µM) | 0 | 4.66 (≈ 10.9 µM) | – | –
COc1ccc(N2CCCS2(=O)=O)cc1NC(=O)c1cc(Cl)ccc1OC | 4.31 (≈ 10.5 µM) | 4.3 µM | 0.399 (≈ 0.971 µM) | > 12.3 | 100 | > 12.3 | 13.3 | 5.04 (≈ 12.3 µM) | – | –
O=C(NCc1nnnn1-c1ccc(Cl)cc1)C1c2ccccc2Oc2ccccc21 | > 12.5 | 6.6 µM | > 12.5 | > 12.5 | 100 | > 12.5 | 0 | > 12.5 | – | –
CCOc1ccc(C(=O)Nc2ccc(Nc3nc(C)cc(N(CC)CC)n3)cc2)cc1OCC | 4.4 (≈ 9.49 µM) | 8.3 µM | 4.5 (≈ 9.71 µM) | 0.51 (≈ 1.1 µM) | 100 | 3.94 (≈ 8.5 µM) | 20 | 0.428 (≈ 0.922 µM) | – | –
CCN(CC)c1cc(C)nc(Nc2ccc(NC(=O)c3c(F)cccc3F)cc2)n1 | 3.63 (≈ 8.81 µM) | 7.4 µM | 3.9 (≈ 9.49 µM) | 0.77 (≈ 1.87 µM) | 100 | 2.86 (≈ 6.95 µM) | -1 | 0.26 (≈ 0.632 µM) | – | –
COc1cc(C)c(Cl)cc1S(=O)(=O)Nc1ccc(Nc2nc(C)cc(N3CCOCC3)n2)cc1 | > 15.1 | 5.1 µM | > 15.1 | > 15.1 | 100 | > 15.1 | 46.7 | > 15.1 | – | –
O=C(NCCOc1ccc2nnc(-c3ccccc3)n2n1)c1ccccc1C(F)(F)F | > 12.8 | 3.38 µg/mL | > 12.8 | > 12.8 | 100 | > 12.8 | – | > 12.8 | 0 | 33.33
COc1ccc(Cl)cc1C(=O)NCCOc1ccc2nnc(-c3ccc(F)cc3)n2n1 | > 13.3 | 3.58 µg/mL | 4.29 (≈ 9.71 µM) | > 13.3 | 100 | > 13.3 | – | > 13.3 | 0 | 33.33
O=C(CCC1CCCCC1)N1CCN(c2ccc(-c3cccnc3)nn2)CC1 | > 11.4 | 3.15 µg/mL | > 11.4 | 6.4 (≈ 16.9 µM) | 100 | > 11.4 | – | 4.89 (≈ 12.9 µM) | 50 | 33.33
O=S(=O)(c1ccccc1Cl)N1CCN(c2ccc(-c3ccco3)nn2)CC1 | > 12.1 | 2.79 µg/mL | > 12.1 | > 12.1 | 100 | > 12.1 | – | > 12.1 | 0 | 0
